# Assay results: ChEMBL document CHEMBL5252546, “Salutaxel, a Conjugate of Docetaxel and a Muramyl Dipeptide (MDP) Analogue, Acts as Multifunctional Prodrug That Inhibits Tumor Growth and Metastasis” (J Med Chem, 2018)
# Calls of active or inactive are those of the source. No cut-off for these calls is given here.
# What was measured:
# 4T1 [1] = test: Antitumor activity against mouse 4T1 cells xenografted with BALB/c mouse assessed as inhibition of tumor growth at 5.7 mg/kg,iv in presence of compound 5b administrated once per week for 4 weeks; assay type: functional; settings: 4T1, 672 h
# Outline: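 4T1 cells injected into mammary fat pads of BALB/c mice. Dosing iv once per week for 4 weeks, saline vehicle; single-agent arms were given alone or with the peptide component (5b or 6). Endpoints were body weight, tumour volume, tumour weight, lung metastatic nodule count and lung metastasis score. Mean ± SEM, n = 10; ANOVA and Student's t test.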
# [2] = Toxicity in BALB/c mouse injected with mouse 4T1 cells assessed as body weight loss at 5.7 mg/kg,iv in presence of compound 6 administrated once per week for 4 weeks; assay type: organism-based; settings: in vivo, 672 h
# [3] = Tmax in mouse plasma implanted with mouse 4T1 cells at 5.7 mg/kg,iv measured upto 72 hrs; assay type: ADME, organism-based
# 4T1 [4] = test: Antitumor activity against mouse 4T1 cells implanted in BALB/c mouse assessed as decrease in neutrophil in peripheral blood at 11.4 mg/kg,iv administrated qd for 2 days by blood smear staining microscopic analysis; assay type: functional, organism-based; settings: time 2.0 day
# Outline: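 On day 19 after 4T1 implantation, mice were randomized into five groups and given iv vehicle or test article, plus ip C12-iE-DAP (50 μg/mouse) and MDP (100 μg/mouse), once daily for 2 days. Mice were killed 6 h later. Peripheral blood neutrophils/leukocytes were counted on stained blood smears at 1000×.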
# 4T1 [5] = test: Antitumor activity against mouse 4T1 cells implanted in BALB/c mouse assessed as decrease in spleen MMP2 expression level at 5.7 mg/kg,iv administrated once per week for 4 weeks in presence of MDA-205 by western blot assay; assay type: functional, organism-based
# Outline: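 4T1 cells injected into mammary fat pads of BALB/c mice. Saline vehicle or test article given iv once weekly for 4 weeks. Spleen, lung and tumor lysates immunoblotted for MMP2/MMP9 with β-actin as loading control. Bands averaged over five mice per group, representative of two independent experiments.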
# Cytochrome P450 2B6 = Cytochrome P450 2B6 (Homo sapiens, UniProt P20813); test: Inhibition of CYP2B6 in human liver microsomes using probe substrate at 0.1 to 100 uM in presence of NADPH; assay type: ADME, Microsome; settings: dose 0.1-100 µM
# [6] = Tmax in female Beagle dog at 1 mg/kg,iv measured upto 24 hrs; assay type: ADME, organism-based, Canis lupus familiaris; settings: in vivo
# [7] = Toxicity in male Sprague-Dawley rat assessed as testicular atrophy at 2 to 8 mg/kg,iv measured upto 24 hrs; assay type: organism-based; settings: in vivo, dose 2-8 mg/kg
# [8] = Plasma protein binding in human plasma incubated for 4 hrs; assay type: ADME, cell-free; settings: read-out: PPB (converted)
# [9] = AUC (0-t) in female Beagle dog at 1 mg/kg,iv measured upto 24 hrs; assay type: ADME, organism-based, Canis lupus familiaris; design: dose 1 mg/kg, time < 24 hrs, route iv; settings: in vivo
# Outline: (§1)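 Single iv dose: rats 2, 4 or 8 mg/kg by intravenous injection; Beagle dogs 1, 2 or 4 mg/kg by intravenous infusion. Plasma concentration–time data were analysed by sex and pooled. Reported parameters: Cmax, Tmax, AUC0−t, AUC0−∞, MRT0−∞, t1/2, CL, Vss, given as mean ± SD.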
# [10] = MRT (0 to infinity) in rat at 2 mg/kg,iv measured upto 24 hrs; assay type: ADME, organism-based; settings: in vivo
# 4T1 [11] = test: Antitumor activity against mouse 4T1 cells xenografted with BALB/c mouse assessed as reduction lung metastatic nodules at 5 to 20 mg/kg,iv administrated once per week for 4 weeks; assay type: functional, organism-based; settings: dose 5-20 mg/kg
# Outline: (§2)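 4T1 cells injected into the mammary fat pad of BALB/c mice; iv saline vehicle or 5, 10 or 20 mg/kg once weekly for 4 weeks; body weight, tumour volume, tumour weight, lung metastatic nodule count and metastasis score recorded; n = 10, mean ± SEM, ANOVA and Student's t test.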
# [12] = Drug concentration in plasma of Beagle dog assessed as docetaxel concentration at 1 to 4 mg/kg,iv measured upto 24 hrs; assay type: ADME, organism-based, Canis lupus familiaris; settings: in vivo, dose 1-4 mg/kg
# Outline: (§3)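 Beagle dogs were given a single iv infusion at 1, 2 or 4 mg/kg. Plasma parent drug and released docetaxel were followed over time. Cmax, Tmax, AUC, MRT, t1/2, CL and Vss were reported by sex and for all dogs combined.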
# [13] = Clearance in male Beagle dog at 4 mg/kg,iv measured upto 24 hrs; assay type: ADME, organism-based, Canis lupus familiaris; settings: in vivo; outline: as §3
# [14] = Tmax in female Beagle dog at 2 mg/kg,iv measured upto 24 hrs; assay type: ADME, organism-based, Canis lupus familiaris; settings: in vivo
# [15] = Toxicity in BALB/c mouse xenografted with mouse 4T1 cells assessed as decrease in body weight at 10 mg/kg,iv administrated with doxorubicin combination once per week for 4 weeks; assay type: organism-based; settings: in vivo, 672 h
# [16] = Clearance in Beagle dog at 2 mg/kg,iv measured upto 24 hrs; assay type: ADME, organism-based, Canis lupus familiaris; settings: in vivo; outline: as §3
# [17] = AUC (0-infinity) in male rat at 8 mg/kg,iv measured upto 24 hrs; assay type: ADME, organism-based; design: dose 8 mg/kg, time < 24 hrs, route iv; settings: in vivo; outline: as §1
# [18] = Drug distribution in rat adrenal gland at 4 mg/kg,iv measured by 0.25 hrs; assay type: ADME, organism-based; settings: in vivo
# Outline: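 Rats received 4 mg/kg iv. Parent drug and released docetaxel were assayed in tissues and plasma from the first sampling at 0.25 h to 24 h. The lower limit of quantitation was 200 ng/g.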
# 4T1 [19] = test: Antitumor activity against mouse 4T1 cells implanted in BALB/c mouse assessed as decrease in tumor MMP9 expression level at 5 to 20 mg/kg,iv administrated once per week for 4 weeks by western blot assay; assay type: functional, organism-based; settings: dose 5-20 mg/kg
# Outline: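 4T1 fat-pad model in BALB/c mice, iv once weekly for 4 weeks; MMP9, MMP2 and NOD1 in spleen, lung and tumour by western blot, β-actin loading control; bands averaged over five mice per group, representative of two independent experiments.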
# [20] = Toxicity in BALB/c mouse xenografted with human NCI-H1975 cells assessed as side effects at 10 mg/kg,iv administrated once per week for 3 weeks; assay type: organism-based; settings: in vivo, 504 h
# [21] = Clearance in rat at 2 mg/kg,iv measured upto 24 hrs; assay type: ADME, organism-based; settings: in vivo
# Outline: (§4)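 Rats were given a single iv injection at 2, 4 or 8 mg/kg. Plasma parent drug and released docetaxel were followed over time. Cmax, Tmax, AUC, MRT, t1/2, CL and Vss were reported for males, females and all animals combined.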
# 4T1 [22] = test: Antitumor activity against mouse 4T1 cells xenografted with BALB/c mouse assessed as decrease in tumor volume at 10 mg/kg,iv administrated once per week for 4 weeks; assay type: functional, organism-based; outline: as §2
# OVCAR-3 = test: Antiproliferative activity against human OVCAR-3 cells assessed inhibition of cell growth incubated for 72 hrs by SRB assay; assay type: functional, cell-based; settings: OVCAR-3, 72 h
# [23] = Volume of distribution at steady state in rat at 4 mg/kg,iv measured upto 24 hrs; assay type: ADME, organism-based; settings: in vivo, read-out: Vdss
# [24] = Clearance in male rat at 4 mg/kg,iv measured upto 24 hrs; assay type: ADME, organism-based; settings: in vivo; outline: as §4
# 4T1 [25] = test: Antitumor activity against mouse 4T1 cells implanted in BALB/c mouse assessed as decrease in spleen MDSC cells at 10 mg/kg,iv measured after 28 days (reference value: 38%); assay type: functional; design: scale not given: the % may be the effect or the level left; settings: time 28 day
# [26] = Clearance in rat at 4 mg/kg,iv measured upto 24 hrs; assay type: ADME, organism-based; settings: in vivo; outline: as §4
# [27] = Toxicity in Beagle dog assessed as effect on respiratory intensity at 1 to 4 mg/kg,iv; assay type: organism-based, Canis lupus familiaris; settings: in vivo, dose 1-4 mg/kg
# [28] = Tmax in Beagle dog at 4 mg/kg,iv measured upto 24 hrs; assay type: ADME, organism-based, Canis lupus familiaris; settings: in vivo
# [29] = AUC (0-infinity) in male rat at 2 mg/kg,iv measured upto 24 hrs; assay type: ADME, organism-based; design: dose 2 mg/kg, time < 24 hrs, route iv; settings: in vivo; outline: as §1
# Cytochrome P450 2B6, sequence (P20813 whole entry): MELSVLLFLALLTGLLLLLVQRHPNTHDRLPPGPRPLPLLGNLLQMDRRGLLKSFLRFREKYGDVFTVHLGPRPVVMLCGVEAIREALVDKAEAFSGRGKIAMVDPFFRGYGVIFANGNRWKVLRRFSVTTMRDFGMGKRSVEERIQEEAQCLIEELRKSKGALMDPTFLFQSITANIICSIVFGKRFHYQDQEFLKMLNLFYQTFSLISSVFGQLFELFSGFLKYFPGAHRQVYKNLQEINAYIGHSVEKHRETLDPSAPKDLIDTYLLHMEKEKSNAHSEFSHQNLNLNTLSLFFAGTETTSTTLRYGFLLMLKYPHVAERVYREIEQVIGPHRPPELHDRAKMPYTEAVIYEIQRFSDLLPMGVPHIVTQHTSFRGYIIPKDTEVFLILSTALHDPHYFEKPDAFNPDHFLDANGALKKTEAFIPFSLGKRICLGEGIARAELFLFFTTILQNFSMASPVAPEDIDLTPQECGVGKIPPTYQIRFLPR
smiles,measurement,setting,value
CC(=O)O[C@@]12CO[C@@H]1C[C@H](O)[C@@]1(C)C(=O)[C@H](O)C3=C(C)[C@@H](OC(=O)[C@H](O)[C@@H](NC(=O)OC(C)(C)C)c4ccccc4)C[C@@](O)([C@@H](OC(=O)c4ccccc4)[C@H]21)C3(C)C [DOCETAXEL ANHYDROUS],inhibition in vivo at 5.7 mg/kg,4T1 [1],14.4%
same,Activity,[2],Non-Toxic
same,Tmax,[3],1.8 min
same,Activity,4T1 [4],Active
same,Activity,4T1 [5],inactive
CC(=O)O[C@@]12CO[C@@H]1C[C@H](O)[C@@]1(C)C(=O)[C@H](O)C3=C(C)[C@@H](OC(=O)[C@H](OC(=O)CCC(=O)NCCCC[C@H](NC(=O)CC[C@@H](NC(=O)[C@H](C)NC(=O)/C=C/c4ccc(F)cc4Cl)C(N)=O)C(=O)O)[C@@H](NC(=O)OC(C)(C)C)c4ccccc4)C[C@@](O)([C@@H](OC(=O)c4ccccc4)[C@H]21)C3(C)C,inhibition (INH),Cytochrome P450 2B6,Not Active
same,Tmax,[6],30 min
same,Activity,[7],Toxic
same,fraction unbound at 4 h,[8],0.007
same,AUC(0-t) at 24 h,[9],1590 ng·h/mL
same,MRT inf,[10],11.3 min
same,Activity,4T1 [11],Active
same,Drug uptake,[12],0.23%
same,clearance,[13],4.56 mL/min/kg
same,Tmax,[14],30 min
same,Activity,[15],Toxic
same,clearance,[16],6.08 mL/min/kg
same,AUC(0-inf),[17],52800 ng·h/mL
same,Drug uptake,[18],Active
same,Activity,4T1 [19],inactive
same,Activity,[20],Non-Toxic
same,clearance,[21],6.66 mL/min/kg
same,Activity,4T1 [22],Active
same,IC50,OVCAR-3,16.3 nM
same,Vd,[23],0.076 L/kg
same,clearance,[24],3.28 mL/min/kg
same,Activity,4T1 [25],20.2%
same,clearance,[26],4.21 mL/min/kg
same,Activity,[27],Non-Toxic
same,Tmax,[28],30 min
same,AUC(0-inf),[29],6120 ng·h/mL
